Calls of active or inactive are those of the source. The calls are words filed in the database; no cut-off is given here.
Columns and labels:
Bcap37 [1] = assay: Growth inhibition of human Bcap37 cells at 10 uM after 72 hrs by MTT assay relative to control; format: functional; details: for inhibition of growth at 10 µM: Homo sapiens, Bcap37, 72 h, read-out: GI
Summary of the method: (§1)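 Cells in RPMI 1640 with 10% heat-inactivated FBS, 37 °C, 5% CO2. Seeded at 2 × 10³ cells per well. Compounds dissolved in DMSO, diluted in medium, tested at 1–100 μM for 72 h; 0.1% DMSO control. MTT read-out, absorbance at 595 nm. Mean ± SD of triplicate experiments. IC50 taken from the dose–response curve.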

Bcap37 [2] = assay: Growth inhibition of human Bcap37 cells at 1 uM after 72 hrs by MTT assay relative to control; format: functional; details: for inhibition of growth at 1 µM: Homo sapiens, Bcap37, 72 h, read-out: GI; summary of the method: as §1
BGC-823 [3] = assay: Growth inhibition of human BGC823 cells at 10 uM after 72 hrs by MTT assay relative to control; format: functional; details: BGC-823, 72 h, read-out: GI; summary of the method: as §1
BGC-823 [4] = assay: Growth inhibition of human BGC823 cells at 1 uM after 72 hrs by MTT assay relative to control; format: functional; details: BGC-823, 72 h, read-out: GI; summary of the method: as §1
PC-3 [5] = assay: Growth inhibition of human PC3 cells at 1 uM after 72 hrs by MTT assay relative to control; format: functional; details: for inhibition of growth at 1 µM: Homo sapiens, PC-3, 72 h, read-out: GI; summary of the method: as §1
PC-3 [6] = assay: Growth inhibition of human PC3 cells at 10 uM after 72 hrs by MTT assay relative to control; format: functional; details: for inhibition of growth at 10 µM: Homo sapiens, PC-3, 72 h, read-out: GI; summary of the method: as §1
[7] = target: T1, Mitogen-activated protein kinase; ERK1/ERK2 (Homo sapiens) (UniProt P27361+P28482); assay: Inhibition of EGF-induced ERK1/2 phosphorylation in human PC3 cells at 10 uM incubated for 60 mins prior to EGF-treatment measured after 10 mins by Western blotting analysis; format: cell-based; details: PC-3
Summary of the method: (§2)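 PC3 cells grown 36–48 h in RPMI 1640 with 10% FBS at 37 °C, then serum-starved 24 h. Treated with compound for 60 min, then EGF 10 ng/mL for 10 min; quenched on ice. Cells washed with cold PBS and lysed in NP-40/SDS buffer with Na3VO4 and NaF. Run on 10% SDS-PAGE, PVDF blot probed for pERK1/2 with actin as loading control, ECL detection.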

[8] = target: T1, Mitogen-activated protein kinase; ERK1/ERK2 (Homo sapiens); assay: Inhibition of EGF-induced ERK1/2 phosphorylation in human PC3 cells at 5.12 uM incubated for 60 mins prior to EGF-treatment measured after 10 mins by Western blotting analysis; format: cell-based; details: PC-3; summary of the method: as §2
[9] = target: T1, Mitogen-activated protein kinase; ERK1/ERK2 (Homo sapiens); assay: Inhibition of EGF-induced ERK1/2 phosphorylation in human PC3 cells at 1.28 uM incubated for 60 mins prior to EGF-treatment measured after 10 mins by Western blotting analysis; format: cell-based; details: PC-3; summary of the method: as §2
Bcap37 [10] = assay: Growth inhibition of human Bcap37 cells after 72 hrs by MTT assay; format: functional, cell-based; details: Bcap37, 72 h; summary of the method: as §1
BGC-823 [11] = assay: Growth inhibition of human BGC823 cells after 72 hrs by MTT assay; format: functional, cell-based; details: BGC-823, 72 h; summary of the method: as §1
PC-3 [12] = assay: Growth inhibition of human PC3 cells after 72 hrs by MTT assay; format: functional, cell-based; details: PC-3, 72 h; summary of the method: as §1

T1 sequence (P27361 whole entry, looked up): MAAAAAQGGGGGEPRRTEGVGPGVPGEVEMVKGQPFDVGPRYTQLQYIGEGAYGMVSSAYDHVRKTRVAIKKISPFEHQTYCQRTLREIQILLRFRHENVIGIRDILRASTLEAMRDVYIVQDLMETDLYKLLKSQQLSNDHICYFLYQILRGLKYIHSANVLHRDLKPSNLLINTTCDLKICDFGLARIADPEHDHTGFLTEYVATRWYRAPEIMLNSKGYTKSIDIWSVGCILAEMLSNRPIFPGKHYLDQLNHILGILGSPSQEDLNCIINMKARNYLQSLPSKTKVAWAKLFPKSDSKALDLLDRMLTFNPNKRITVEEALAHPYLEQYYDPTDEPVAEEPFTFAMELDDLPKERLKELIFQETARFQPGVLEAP
T1 sequence (P28482 whole entry, looked up): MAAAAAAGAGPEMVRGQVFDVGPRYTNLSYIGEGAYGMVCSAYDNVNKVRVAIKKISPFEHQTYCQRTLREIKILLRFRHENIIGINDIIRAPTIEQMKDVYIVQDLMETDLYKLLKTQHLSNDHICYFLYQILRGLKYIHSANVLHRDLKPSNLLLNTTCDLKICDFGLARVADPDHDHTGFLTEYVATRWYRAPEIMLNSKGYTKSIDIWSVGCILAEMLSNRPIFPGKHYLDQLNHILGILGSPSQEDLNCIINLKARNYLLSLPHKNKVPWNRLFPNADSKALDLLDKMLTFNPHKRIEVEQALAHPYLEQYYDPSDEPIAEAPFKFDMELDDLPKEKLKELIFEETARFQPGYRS

Structure (SMILES) | inhibition of growth at 10 µM (Bcap37 [1]) [%] | inhibition of growth at 1 µM (Bcap37 [2]) [%] | inhibition of growth at 10 µM (BGC-823 [3]) [%] | inhibition of growth at 1 µM (BGC-823 [4]) [%] | inhibition of growth at 1 µM (PC-3 [5]) [%] | inhibition of growth at 10 µM (PC-3 [6]) [%] | inhibition [7] | other results
COc1cc2ncnc(NCCc3cccc(F)c3)c2c(OC)c1OC | 45.8 | 2.1 | 58.9 | 40.8 | 35.6 | 61.7 | – | –
COc1cc2ncnc(Nc3ccc(C)cc3)c2c(OC)c1OC | 11.1 | 7.3 | 19.3 | 1.2 | 23.8 | 45.6 | Active | inhibition [8]: Active
COc1cc2ncnc(Nc3ccc(Cl)cc3)c2c(OC)c1OC | 26.4 | 22.2 | 43 | 15.5 | 6.3 | 31.3 | – | –
COc1cc2ncnc(Nc3cccc(C(F)(F)F)c3)c2c(OC)c1OC | 23.5 | 21 | 24.3 | 1 | 14.9 | 46.6 | Active | inhibition [9]: Active
COc1cc2ncnc(Nc3cccc(Cl)c3)c2c(OC)c1OC.Cl | 17.5 | 11 | 23.9 | 5.9 | – | – | – | growth inhibition (GI) (PC-3 [5]): 16.9%; growth inhibition (GI) (PC-3 [6]): 28.8%
COc1cc2ncnc(Nc3ccc(Br)cc3)c2c(OC)c1OC | 26.1 | 10.4 | 32.6 | 13.8 | 1 | 22.2 | Active | –
COc1cc2ncnc(Nc3ccc(C(F)(F)F)cc3)c2c(OC)c1OC | 32.3 | 8.6 | 17.4 | 2.4 | 7.4 | 29 | Active | inhibition [9]: Active
COc1cc2ncnc(Nc3cccc(Br)c3)c2cc1OC | 43.4 | 19.8 | 32.6 | 9.3 | 21.5 | 62.8 | – | IC50 (Bcap37 [10]): 15.7 µM; IC50 (BGC-823 [11]): 14.4 µM; IC50 (PC-3 [12]): 8.3 µM
COc1cc2ncnc(Nc3cccc([N+](=O)[O-])c3)c2c(OC)c1OC | 50 | 31.6 | 16.3 | 9 | 14.5 | 26.4 | – | –
COc1cc2ncnc(Nc3cc(C(F)(F)F)ccc3Br)c2c(OC)c1OC | – | – | 23.2 | 2.1 | -3.9 | 25.3 | – | –
COc1cc2ncnc(Nc3cc(F)ccc3Br)c2c(OC)c1OC | 18.9 | 10.5 | 60.7 | 12.4 | 12.8 | 34.7 | – | –
COc1cc2ncnc(Nc3ccc(Br)cc3Cl)c2c(OC)c1OC | 18.6 | 8.7 | – | – | -8.4 | 49.7 | – | –
COc1cc2ncnc(Nc3cccc(F)c3)c2c(OC)c1OC [listing 1 of 2 here] | – | – | – | – | – | – | Active | inhibition [8]: Active
COc1cc2ncnc(Nc3ccccc3F)c2c(OC)c1OC | – | – | – | – | 0.9 | 24 | Active | –
COc1cc2ncnc(Nc3cccc(F)c3)c2c(OC)c1OC [listing 2 of 2 here] | – | – | – | – | – | 21.5 | – | growth inhibition (GI) (PC-3 [5]): 14.7%
COc1cc2ncnc(Nc3ccc(O)cc3)c2c(OC)c1OC | 3.3 | -7.5 | – | – | 9.3 | 24.6 | Active | –
COc1cc2ncnc(Nc3cc(C(F)(F)F)ccc3F)c2c(OC)c1OC | 27.6 | 14.4 | – | – | 7.6 | 29.2 | Active | –
COc1cc2ncnc(Nc3cc(I)ccc3C(=O)O)c2c(OC)c1OC | 20.7 | 19.4 | 51.9 | 42.2 | 14.1 | 22.6 | – | –
COc1cc2ncnc(Nc3ccccc3[N+](=O)[O-])c2c(OC)c1OC | 15.4 | -8.3 | – | – | 11.3 | 25.5 | – | –
COc1cc2ncnc(Nc3c(F)cc(F)cc3Br)c2c(OC)c1OC | 2.2 | 4.3 | 68.4 | 38.5 | 8.1 | 43 | – | –
COc1cc(Nc2ncnc3cc(OC)c(OC)c(OC)c23)c(C(=O)O)cc1OC | 53.7 | 40.9 | 34.3 | 13.2 | 12.5 | 40.4 | – | –
COc1cc2ncnc(Nc3cccc(Cl)c3)c2c(OC)c1OC [listing 1 of 2 here] | – | – | – | – | – | – | – | growth inhibition (GI) (Bcap37 [1]): 28.8%; growth inhibition (GI) (Bcap37 [2]): 14.1%; growth inhibition (GI) (PC-3 [5]): -4.5%; growth inhibition (GI) (PC-3 [6]): 11.9%
COc1cc2ncnc(Nc3cccc(F)c3)c2c(OC)c1OC.Cl | 13.5 | 7 | – | – | 14.9 | – | – | growth inhibition (GI) (PC-3 [6]): 38.9%
COc1cc2ncnc(Nc3ccc([N+](=O)[O-])cc3)c2c(OC)c1OC | -16.3 | -12 | – | – | 7.9 | 24.9 | – | –
COc1cc2ncnc(Nc3cccc(C(F)(F)F)c3F)c2c(OC)c1OC | 69.3 | 11.3 | 41.9 | 3.9 | 9.2 | 42.7 | – | –
COc1cc2ncnc(Nc3ccc(F)cc3)c2c(OC)c1OC | 10.8 | 7.8 | – | – | 3.1 | 9.1 | Active | inhibition [8]: Active
COc1cc2ncnc(Nc3cccc(Cl)c3)c2c(OC)c1OC [listing 2 of 2 here] | – | – | – | – | – | – | Active | –
COc1cc2ncnc(Nc3c(C)cc(C)cc3Br)c2c(OC)c1OC | – | – | 11.4 | 0.6 | 9.7 | 19.8 | – | –

Reference: ChEMBL document CHEMBL2407062, “Synthesis and anticancer activities of 5,6,7-trimethoxy-N-phenyl(ethyl)-4-aminoquinazoline derivatives” (Eur J Med Chem, 2013)
